Hits are enriched below; roughly 3.5% of the tested compounds scored in any of these assays.
Efa HMGR inh: inhibitors of E. faecalis class II HMGR, primary screen, biochemical, Enterococcus faecalis; HMG-CoA reductase (Enterococcus faecalis, mvaE); inhibition, % at 10 µM; 190,000 compounds, 0.41% hits; AID 1066, 2008; purified E. faecalis HMGR, NADPH absorbance 340 nm kinetic;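 active = inhibition above a set limit, the median over all tested compounds plus 3 SD, cut at about 9.5% in these data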;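 note: enzyme runs in reverse so mevalonate oxidation gives rising NADPH absorbance; 0% = complete reaction with DMSO and 100% = background rate lacking mevalonate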
MT stabilizer: microtubule stabilizers in HeLa cells, primary screen, imaging, high-content imaging | HeLa tubulin immunostaining HCS, 24 h; share of cells brighter than vehicle mean+2SD | % tubulin-high responders, % at 10 µM | 200,000 compounds, 0.83% hits;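 active = plate Z-score above 3 for both tubulin-high and condensed-nucleus cell shares, with cell loss under 80%, at 10 µM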;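 note: anti alpha tubulin signal scored within the nucleus-defined area of each cell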
b-catenin transl: modulators of beta-catenin nuclear translocation, primary screen, imaging, HeLa cells, immunofluorescence, high-content; nuclear translocation activity, % at 5 µM; 190,000 compounds, 0.3% hits;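 active = nuclear translocation activity above 50% at 5 µM, with a well cell count of 50 or more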;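 note: per-cell ratio of nuclear to cytoplasmic median beta-catenin stain intensity; plate controls were DMSO negative control for no effect and GSK-3 inhibitor IX positive control for full effect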
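System: Human HeLa cells, endogenous beta-catenin | Compound dosing: 5 µM primary, 0.02–20 µM confirmation | Timing: 24 h compound exposure at 37°C, 5% CO2 | Measured by: Fluorescence imaging of beta-catenin antibody stain plus DAPI | Read-out basis: % activation of per-cell nuclear versus cytoplasmic median beta-catenin signal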
Yeast growth inh: growth inhibitors of yeast BB579 in restrictive medium, primary screen, yeast lifespan-shortening project, S. cerevisiae. inhibition, % at 10 µM. 140,000 compounds, 0.51% hits. OD615, 48 h;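 active = inhibition above a set limit, 3 SD over the mean compound inhibition, cut at about 44% in these data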
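controls = amphotericin B 10 µg/mL, positive | assay system = DeaD yeast strain BB579 | schedule = 48 h compound exposure at 30 °C after 4 h preincubation | detection = OD615 turbidity measurement | medium = restrictive CSMM-D medium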
Yeast lifespan up: compounds extending yeast replicative lifespan, primary screen, S. cerevisiae, OD615; S. cerevisiae growth with nicotinamide; deaD strain in restrictive glucose medium; inhibition of the nicotinamide effect, % at 10 µM; 130,000 compounds, 0.68% hits;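 active = inhibition above a set limit, placed 3 SD over the median of all compounds, cut at about 26% in these data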;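 note: 0% = nicotinamide-treated wells and 100% = cells grown without nicotinamide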
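Assay system: engineered S. cerevisiae DeaD replicative-lifespan strain, galactose-grown log-phase cells; Buffer or medium: CSMM-D glucose medium, restrictive; Probe or stimulus: nicotinamide 1.5 mM; Compound: single dose 10 µM compound, 0.25% DMSO; Schedule: 4 h preincubation then 48 h treatment at 30 °C; Technique: OD615 measurement.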
RAM inhibit: inhibitors of the yeast RAM network, primary screen, dse1pr::URA3 reporter, 5-FOA selection. S. cerevisiae dse1pr::URA3 reporter, 5-FOA growth OD615, 2 d; analog-sensitive cbk1-as2 kinase mutant strain. inhibition, % at 50 µM. 190,000 compounds, 1.8% hits;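 active = inhibition above a set limit, 3 SD over mean compound inhibition, cut at about 8.4% in these data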;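 note: 0% = DMSO-only wells with no growth and 100% = 10 µM 1-NA-PP1 full growth; inhibition rescues growth on 5-FOA so higher OD means more RAM inhibition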
Numbers without * were called inactive.

Results for CCOC(=O)/C(=N\Nc1ccccc1)S(=O)(=O)c1ccccc1 ?
Efa HMGR inh: -2; MT stabilizer: 1; Yeast growth inh: -28; Yeast lifespan up: 1; RAM inhibit: 0

What do the screens show for `Cc1cc(NC(=O)CSc2nc3ccccc3c(=O)n2C(C)c2ccccc2)no1` (stereo not drawn)?
Efa HMGR inh: -6; MT stabilizer: 13; Yeast growth inh: -18; Yeast lifespan up: -17; RAM inhibit: 2

Results for O=C(Cc1ccccc1)c1c[nH]c(C(=O)NCCCN2CCOCC2)c1 ?
Efa HMGR inh: 3; MT stabilizer: 5; b-catenin transl: 4; RAM inhibit: 2

How did CN1C(=O)c2oc3ccc(Br)cc3c(=O)c2C1c1ccncc1 (stereo not drawn) do in these assays?
b-catenin transl: -4

What do the screens show for `OC(CNCc1ccc(-c2ccccc2)cc1)c1ccccc1` (stereo not drawn)?
Efa HMGR inh: -3; MT stabilizer: 3; b-catenin transl: 68*; RAM inhibit: -1

Results for CCOc1ccc(N=Cc2c(O)cc(C)oc2=O)cc1 ?
Efa HMGR inh: 4; MT stabilizer: 6; b-catenin transl: -1; Yeast growth inh: 40; Yeast lifespan up: -8; RAM inhibit: 0

What do the screens show for `Cc1noc(C)c1COc1ccc(C(=O)OCC(=O)Nc2c(C)n(C)n(-c3ccccc3)c2=O)cc1`?
Efa HMGR inh: -4; MT stabilizer: 2; b-catenin transl: 0; RAM inhibit: 0

How did COc1cccc(CC(=O)Nc2ccc3nc(C)sc3c2)c1 do in these assays?
Efa HMGR inh: -3; MT stabilizer: 6; b-catenin transl: 0; Yeast growth inh: 79*; Yeast lifespan up: -3; RAM inhibit: -1

What do the screens show for `COc1ccc(OC)c(C2CC(=O)c3c([nH]c(C(=O)OCC4CCCO4)c3C)C2)c1` (stereo not drawn)?
Efa HMGR inh: -1; MT stabilizer: 31*; b-catenin transl: -2; Yeast growth inh: -8; Yeast lifespan up: -4; RAM inhibit: 1

Results for O=C(CCc1ccccc1)NCCCN1CCOCC1 ?
Efa HMGR inh: -1; MT stabilizer: 6; b-catenin transl: -6; Yeast growth inh: 6; Yeast lifespan up: 66*; RAM inhibit: 1

How did CCOC(=O)c1c(NC(=O)c2cccs2)sc(CC)c1-c1cccs1 do in these assays?
Efa HMGR inh: -2; MT stabilizer: 2; Yeast growth inh: -55; Yeast lifespan up: -11; RAM inhibit: 10*

How did O=C(O)c1cc(N/N=C/C=C/c2ccccc2[N+](=O)[O-])ccc1Cl do in these assays?
b-catenin transl: -1

Results for CCOC(=O)c1nnn(-c2nonc2N)c1CN1CCc2ccccc2C1 ?
Efa HMGR inh: -3; MT stabilizer: 2; b-catenin transl: -2; Yeast growth inh: -38; Yeast lifespan up: 62*; RAM inhibit: -1

How did CCc1ccc(N/C(SCc2ccccc2C)=C(/C#N)C(=O)NCc2ccco2)cc1 do in these assays?
Efa HMGR inh: -4; MT stabilizer: 3; b-catenin transl: 0; Yeast growth inh: -39; Yeast lifespan up: -20; RAM inhibit: 11*

How did OC(Cn1cncn1)(c1ccccc1)c1ccccc1 do in these assays?
Efa HMGR inh: 2; MT stabilizer: 2; b-catenin transl: -1; Yeast growth inh: 92*; Yeast lifespan up: -18; RAM inhibit: 1

Results for O=C1CN(C(=O)COc2ccc(Br)cc2)c2ccccc2N1 ?
Efa HMGR inh: -1; MT stabilizer: 3; b-catenin transl: -1; RAM inhibit: 4

Results for CN1C(=O)C(O)(CC(=O)c2cccs2)c2ccccc21 (stereo not drawn) ?
Efa HMGR inh: -2; MT stabilizer: 2; b-catenin transl: -1; RAM inhibit: 2

What do the screens show for `COc1cccc2sc(Nc3nc(-c4cc5ccccc5oc4=O)cs3)nc12`?
Efa HMGR inh: -1; MT stabilizer: 18*; b-catenin transl: 122*; Yeast growth inh: 23; Yeast lifespan up: -9; RAM inhibit: 0

How did COc1ccc(Nc2c([N+](=O)[O-])ccc3c2=NC2(CCCCC2)N=3)cc1 do in these assays?
Efa HMGR inh: 2; MT stabilizer: 2; b-catenin transl: 0; RAM inhibit: 3

What do the screens show for `O=c1[nH]c2cc3c(cc2cc1CN(CCO)S(=O)(=O)c1ccccc1)OCCO3`?
b-catenin transl: -1

How did OC1(C(F)(F)F)CC(c2ccc3ccccc3c2)=NO1 (stereo not drawn) do in these assays?
b-catenin transl: 0

How did O=C(c1ccc(C(F)(F)F)cc1)N1CCC(=O)N(C(COCc2ccc(Cl)cc2)Cc2ccccc2)CC1 (stereo not drawn) do in these assays?
Efa HMGR inh: -5; MT stabilizer: 4; Yeast growth inh: -45; Yeast lifespan up: 11; RAM inhibit: 9.8*

What do the screens show for `CCCCCCCn1c2c(c(=N)c3ccccc31)CCC2`?
Efa HMGR inh: 2; MT stabilizer: 7; b-catenin transl: 0; RAM inhibit: 0

What do the screens show for `CCN(c1ccccc1)S(=O)(=O)c1cc(C(=O)O)ccc1C`?
Efa HMGR inh: -1; MT stabilizer: 4; b-catenin transl: -1; Yeast growth inh: -13; Yeast lifespan up: -8; RAM inhibit: 1

How did OCCC1CN(Cc2cccs2)CCN1Cc1ccccc1 (stereo not drawn) do in these assays?
Efa HMGR inh: 15*; MT stabilizer: 2; b-catenin transl: 0; RAM inhibit: 1

How did CC1CCc2cc(F)ccc2N1C(=O)CCl (stereo not drawn) do in these assays?
Efa HMGR inh: 1; MT stabilizer: 3; b-catenin transl: 6; RAM inhibit: 2

How did CCNS(=O)(=O)c1ccc(CCC(=O)Nc2ccccc2)cc1 do in these assays?
Efa HMGR inh: -2; MT stabilizer: 4; b-catenin transl: -4; RAM inhibit: 2

What do the screens show for `C=CCN(CC=C)c1ccc(N2C(=O)C3CCCCC3C2=O)cc1[N+](=O)[O-]` (stereo not drawn)?
Efa HMGR inh: 0; MT stabilizer: 4; b-catenin transl: -1; RAM inhibit: 9.0*

How did COc1cccc(NC(=O)c2ccc3c(c2)N(CC(=O)N2CCCCC2)C(=O)C(C)(C)O3)c1 do in these assays?
Efa HMGR inh: -3; MT stabilizer: 5; b-catenin transl: -5; Yeast growth inh: -3; Yeast lifespan up: -26; RAM inhibit: 8.8*

Results for CCc1ccc(N/C(N)=N/c2nc(CSc3ccccn3)cc(=O)[nH]2)cc1 ?
Efa HMGR inh: -4; MT stabilizer: 17*; b-catenin transl: 1; RAM inhibit: 3

Results for O=C(N/N=C/c1cc(Cl)cc([N+](=O)[O-])c1O)C1CC1 ?
b-catenin transl: -2
